# High-throughput results (PubChem BioAssay)
# TDP2 inh = blocks human TDP2 phosphodiesterase activity; O95551; recombinant TDP2, T5PNP hydrolysis, p-nitrophenol absorbance 415 nm; inhibition, % at 12.8 µM; 370,000 compounds, 0.34% hits; AID 720702;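 active means inhibition above the mean of all tested compounds plus 3 SD, set per campaign, cut at about 25% in these data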;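 further: 0% = DMSO with enzyme and 100% = buffer with substrate but no TDP2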
#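 Material: recombinant human TDP2; quantity: TDP2 enzyme at 120 nM final; medium: Tris-HCl pH 7.5 with MgCl2; compound: single concentration, 12.8 µM nominal, with 1% DMSO; incubation: 2 h enzyme incubation at 37 °C; signal: epi absorbance; measure: percent inhibition; benchmarks: high control without enzyme, low control DMSO plus TDP2; repeats: singlicate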
# PAD4 FP inh = blocks human protein arginine deiminase 4. inhibition, % at 6.36 µM. Q9UM07. AID 485272. recombinant PAD4, RCA probe fluorescence polarization. 330,000 compounds, 0.41% hits;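 active means percent inhibition above a cutoff equal to the mean of all tested compounds plus 3 SD, cut at about 15% in these data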;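 further: 0% = PAD4 with RCA probe and DMSO and 100% = probe without PAD4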
# PRMT1 inh = inhibitors of human PRMT1; recombinant PRMT1, activity-based probe fluorescence polarization; AID 652257; 370,000 compounds, 1.3% hits; Q99873; inhibition, % at 2.79 µM;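 active means inhibition above about 21% made by adding two undisclosed values, limit read from the data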
# GSTO1 counter = blocks human GSTO1 in RBBP9 counter-screen; P78417; recombinant GSTO1, activity-based probe fluorescence polarization; inhibition, % at 5.96 µM; 300,000 compounds, 1.1% hits;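 active means inhibition above the campaign mean inhibition plus 3 SD, cut at about 35% in these data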;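 further: 0% = GSTO1-1 with DMSO and 100% = wells lacking GSTO1-1 enzyme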
# E coli Lon inh = inhibits E. coli Lon protease; AID 602123; purified E. coli Lon protease, fluorescence polarization; 360,000 compounds, 0.42% hits; P0A9M0; inhibition, % at 7.94 µM; in the data active means inhibition above about 13%, passing the limit was not always enough;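 further: 0% = enzyme with probe and DMSO and 100% = no enzyme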
# Target sequence (P0A9M0 whole entry, looked up): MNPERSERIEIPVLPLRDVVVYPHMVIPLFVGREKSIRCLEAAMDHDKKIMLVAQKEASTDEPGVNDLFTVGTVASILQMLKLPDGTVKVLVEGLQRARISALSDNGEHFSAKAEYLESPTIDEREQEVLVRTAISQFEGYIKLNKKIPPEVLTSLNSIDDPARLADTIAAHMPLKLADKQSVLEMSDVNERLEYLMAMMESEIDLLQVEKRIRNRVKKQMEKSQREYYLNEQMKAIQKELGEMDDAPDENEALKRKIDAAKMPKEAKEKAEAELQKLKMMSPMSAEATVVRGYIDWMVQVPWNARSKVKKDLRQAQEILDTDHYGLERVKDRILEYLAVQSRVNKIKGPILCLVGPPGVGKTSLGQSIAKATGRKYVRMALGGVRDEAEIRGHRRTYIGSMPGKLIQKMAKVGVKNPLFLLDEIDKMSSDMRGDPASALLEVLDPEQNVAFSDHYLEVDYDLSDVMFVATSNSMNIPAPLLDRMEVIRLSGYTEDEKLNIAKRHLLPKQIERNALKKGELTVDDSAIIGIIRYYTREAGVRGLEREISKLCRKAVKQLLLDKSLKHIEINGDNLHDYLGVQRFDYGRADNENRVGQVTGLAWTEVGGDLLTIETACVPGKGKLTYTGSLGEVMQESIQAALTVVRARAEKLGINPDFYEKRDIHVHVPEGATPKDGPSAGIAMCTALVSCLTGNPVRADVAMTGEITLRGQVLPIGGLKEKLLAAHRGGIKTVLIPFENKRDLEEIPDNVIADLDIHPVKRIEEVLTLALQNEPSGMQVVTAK
# PRMT1 confirm = confirmation of human PRMT1 inhibitors. shares compounds with PRMT1 inh. recombinant His-PRMT1, activity-based probe fluorescence polarization. inhibition, % at 2.79 µM. 3,300 compounds, 42% hits. AID 687036;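 active means mean inhibition across replicates above the hit cutoff derived for the earlier primary screen, cut at about 22% in these data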
# Starred values were filed as active, the others as inactive; . = no result shown. An excerpt weighted towards active compounds, which were near 2.5% of everything screened.
SMILES,TDP2 inh,PAD4 FP inh,PRMT1 inh,GSTO1 counter,E coli Lon inh,PRMT1 confirm
CC1(C)Cc2c(C#N)c(N)n(-c3ccccc3)c(=S)c2CO1,8,2,6,0,-4,.
COc1ccc(/C=c2/sc3n(c2=O)C(c2ccccc2OC)C2=C(N=3)c3ccccc3CC2)cc1O (centres undefined),5,-4,7,-6,-19,.
CC1(C)OC(=O)C2=C(C[C@@H](C3CCCCC3)O[C@H]2c2ccc(Cl)cc2)O1,-4,.,2,.,-12,.
Cn1cc(P(=O)(N2CCOCC2)N2CCOCC2)cc1P(=S)(N1CCOCC1)N1CCOCC1,5,0,30*,6,6,40*
COC(=O)[C@]12C[C@H](CC(=O)NCc3ccc(C)o3)C(=O)N(CCc3ccc(OC)c(OC)c3)C1=C[C@H](C(C)C)O[C@@H]2C1CC1,3,.,1,.,.,.
C=CCN1C(=O)[C@@H](CC(=O)NCc2cccc3ccccc23)[C@]2(C(=O)OC)CCCCC=C12,3,.,2,.,.,.
CCN(CC)c1ccc(SS(=O)(=O)O)cc1,7,-5,75*,21,-10,83*
Cc1nc2ccccn2c1-c1ccnc(=S)[nH]1,-1,14,79*,6,-1,38*
COCCn1c(N)c(N(Cc2ccccc2)C(=O)COc2ccc(F)cc2Cl)c(=O)[nH]c1=O,-1,1,1,-7,-7,.
O=C(COc1ccc([N+](=O)[O-])cc1)NNC(=O)Nc1cccc(F)c1,-14,6,-4,4,-4,.
COC(=O)c1c(-c2ccco2)csc1NC(=O)C1CC=CCC1C(=O)O (centres undefined),-2,-2,27*,-5,-2,4
Cc1ccc(-n2c(N)c(C(=O)N3CCN(C)CC3)sc2=S)cc1,2,-4,86*,-1,-2,71*
CCCS(=O)(=O)NC(=O)C1(C)CCCN(C(=O)c2cc(OC)c(OC)c(OC)c2)C1 (centres undefined),-11,.,-1,.,-11,.
Cc1cc(C)nc(N2CCC(C(=O)N(C)CCc3ccccc3)CC2)n1,-9,.,5,.,.,.
CCNc1nc(SCC(N)=O)nc2sc3c(c12)CCN(C)C3,-2,.,61*,.,4,16
Cc1csc(=Nc2c(C)n(C)n(-c3ccccc3)c2=O)n1-c1ccccc1,-6,0,-2,-6,0,.
CCc1ccc2nc(N(CCN(C)C)C(=O)c3ccc4ncsc4c3)sc2c1,5,11,43*,0,-5,3
COc1ccc(NC(=O)CSc2nc3ccsc3c(=O)n2Cc2ccccn2)c(OC)c1,4,1,29*,-9,-6,1
CCCC(c1nnnn1CCOC)N(Cc1cc2cc(C)c(C)cc2[nH]c1=O)CC1CCCO1 (centres undefined),-10,-6,26*,3,-13,-3
O=C(c1cc(O)c(O)c([N+](=O)[O-])c1)c1ccccc1F,-12,1,35*,29,9,12
Cc1ccc(S(=O)(=O)N2[C@H](CC(=O)c3cccs3)OC[C@@H]2C)cc1,-8,.,1,.,.,.
Cc1ccc(C(=O)OCc2nnc(-c3ccccc3)o2)s1,16,1,0,-6,7,.
CCOc1ccccc1NC(=O)/C=C/C(N)=O,10,-6,61*,3,-8,47*
CC(C)C(=O)N1CCC(Oc2cccnc2)CC1,-3,.,1,.,.,.
Cc1oc2c(cc(NS(=O)(=O)c3ccc(Cl)cc3)c3ccccc32)c1C(=O)O,11,.,6,.,5,.
SMILES,TDP2 inh,PAD4 FP inh,PRMT1 inh,GSTO1 counter,E coli Lon inh,PRMT1 confirm
Nc1c(C(=O)Nc2ccccc2)sc2nc(-c3ccco3)ccc12,8,-4,52*,8,-20,40*
Cc1[nH]nc2c1C1(CCN(Cc3ccccc3)CC1)C(C#N)=C(N)O2,-1,-10,34*,2,-9,1
CC(=O)Nc1ccc(S(=O)(=O)NCC(=O)NNC(=O)COc2ccccc2Cl)cc1,0,0,25*,3,-2,22*
Cc1cc(-c2n[nH]c(=S)n2/N=C/C(Cl)=C/c2ccccc2)n[nH]1,6,4,26*,3,7,15
Oc1cccc(N2CCN(c3cccc(O)c3)CC2)c1,5,.,5,.,.,.
CC(=Nc1ccccc1)c1sc2ccccc2c1O,11,8,33*,5,-23,32*
O=C(CSC1=NCCN1)Nc1cccc([N+](=O)[O-])c1,-3,6,34*,16,-3,16
NC1=NC(=O)/C(=C/c2ccc(Br)cc2)S1,2,0,-3,-3,-4,.
C=CCN1C(=O)[C@]2(c3ccccc31)C1CCCC=C1C(C#N)=C(N)C2(C#N)C#N (some centres undefined),7,-8,5,5,-6,.
Cc1c(Cl)cnn1CC(=O)NC1C(=O)N2C(C(=O)O)=C(CSc3nnnn3C)CSC12 (centres undefined),-8,0,62*,-5,7,35*
NCCSSCCN,-12,3,80*,11,-8,31*
COc1ccc(NC(=O)c2ccc(NC(=O)CN3CCN(c4ccccc4O)CC3)cc2)cc1,3,.,-6,.,0,.
S=c1[nH]nc(-c2cc(-c3ccco3)[nH]n2)n1-c1ccccc1Cl,0,-7,41*,27,-8,12
COc1ccc(/C=C(/C(=O)N2CCCCC2C(=O)O)c2ccc(OC)c(OC)c2)cc1 (centres undefined),4,-9,-3,.,-2,.
CC1CCC/C(=C\Nc2ccc(C(=O)O)c(O)c2)C1=O (centres undefined),9,-1,12,10,12,.
COc1ccc(CC(=O)Nc2ccc(C)cc2S(=O)(=O)N2CCOCC2)cc1OC,5,.,1,.,.,.
COc1ccc(S[C@]2(C(=O)N(C)C)CC(=O)N(S(=O)(=O)c3ccc(F)cc3)[C@@H]2c2ccc(OC)cc2)cc1,-2,.,26*,.,.,27*
CC1=C(C(=O)OC(C)C)C(c2ccc(Cl)cc2)n2c(sc(=Cc3ccc(OCC(=O)O)cc3)c2=O)=N1 (centres undefined),-1,.,12,.,-12,.
COc1ccc2ccccc2c1C1CC(=O)N2CN(C3CCCCC3)CSC2=C1C#N (centres undefined),-4,0,20,-8,0,.
O=[N+]([O-])c1ccc(C(=S)N2CCCC2)cc1,8,-2,7,-2,-2,.
Nc1ccc(N2CCCC2)c(S(=O)(=O)Nc2cccc(C(F)(F)F)c2)c1,-8,-5,47*,.,13,7
CN(CCO)c1nc(N)c2c(N)nc3c(c2c1C#N)CC(=O)N3Cc1cccs1,-4,-3,27*,6,4,1
O=C1C(=Cc2ccccc2O)SC(=S)N1CCCN1CCOCC1,-6,.,68*,.,-19,83*
Fc1ccc(N=c2ssnc2Cl)c(F)c1,7,-1,44*,5,0,41*
c1ccc(CN(Cc2ccccc2)Cc2nnc(-c3cc4ccccc4[nH]3)s2)cc1,-7,0,0,.,1,.
Cc1ccc(Cn2cc(CN(C(C)(C)C)S(=O)(=O)c3ccc(F)cc3Br)nn2)cc1,-1,.,-1,.,.,.
O=CN(/C=C1\Sc2ccccc2C1=O)Cc1ccccc1,2,2,56*,5,-4,9
C#CCNC(=O)c1cc(-c2ccccc2)sc1N,-12,.,27*,.,.,-3
O=C(c1ccccc1Cc1ccccc1)N1CCN(S(=O)(=O)c2ccccc2Br)CC1,1,-4,-3,9,5,.
COc1cc(C=NN=c2sc3ccccc3n2C)ccc1OCCO,4,.,-5,.,.,.
